Experimental data taken from ChEMBL document CHEMBL1151718, “Design, synthesis, and biological characterization of a caspase 3/7 selective isatin labeled with 2-[18F]fluoroethylazide” (J Med Chem, 2008).
Blank lines part the entries; values can stand above or below the compound they belong to. Calls of active or inactive are those of the source. The calls are words filed in the database; no cut-off is given here.

What was measured:
Caspase-3 = molecular target: T1, Caspase-3 (Homo sapiens, UniProt P42574); assay: Inhibition of human recombinant caspase 3 assessed as accumulation of 7-amino-4-methylcoumarin substrate
T1 sequence (P42574 whole entry): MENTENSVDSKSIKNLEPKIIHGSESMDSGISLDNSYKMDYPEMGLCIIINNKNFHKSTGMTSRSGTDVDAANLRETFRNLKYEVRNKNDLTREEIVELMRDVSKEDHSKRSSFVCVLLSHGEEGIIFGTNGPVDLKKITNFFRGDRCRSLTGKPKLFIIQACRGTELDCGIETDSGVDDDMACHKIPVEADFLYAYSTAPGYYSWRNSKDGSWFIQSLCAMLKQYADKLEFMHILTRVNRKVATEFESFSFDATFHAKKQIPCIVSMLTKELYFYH
Method in brief: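 Substrates at 10 µM: Ac-DEVD-AMC (caspase 3), Ac-VEID-AMC (caspase 6), Ac-IETD-AMC (caspase 8), added after 10 min preincubation with inhibitor (5 pM–500 µM). Duplicates, two runs; EC50 by nonlinear regression.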

Plasma [1] = assay: Metabolic stability in […] mouse plasma assessed as ratio of peak to total radioactivity present on chromatogram at 3.7 MBq, iv after 15 mins; format: ADME, organism-based; conditions: in vivo, 0.25 h
Method in brief: (§1)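 [¹⁸F]15 (7.4 MBq) injected iv into non-tumor-bearing C3H/hej mice. Plasma and liver were snap-frozen, extracted with ice-cold acetonitrile (liver homogenized), centrifuged and dried. Extracts were analyzed by reverse-phase C18 radio-HPLC (ammonium formate/methanol:acetonitrile gradient). Percent parent = parent peak relative to total chromatogram radioactivity. Plasma: average of 3 studies per time point; liver: individual results from two samples.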

Liver = assay: Metabolic stability […] mouse liver assessed as ratio of peak to total radioactivity present on chromatogram at 3.7 MBq, iv after 2 mins; format: ADME, organism-based; conditions: in vivo; method in brief: as §1
[2] = Increase in drug uptake in mouse RIF1 cells after 60 mins relative to control; format: ADME, cell-based; conditions: rif-1, 1 h
Method in brief: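 RIF-1 murine fibrosarcoma cells, plated in triplicate 2–3 days ahead, were exposed to CDDP at 100 µM or to vehicle (0.1% DMSO) for 48 h. About 10 µCi/well of the 18F tracer was then taken up for 60 min at 37 °C. Cells were collected, washed, resuspended in PBS and gamma-counted. Decay-corrected counts/min were normalised to mg protein (BCA), and the treated level was compared with the untreated one.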

Plasma [3] = assay: Metabolic stability in […] mouse plasma assessed as ratio of peak to total radioactivity present on chromatogram at 3.7 MBq, iv after 2 mins; format: ADME, organism-based, RIF-1; conditions: in vivo, in the assay text read “7.4 MBq” for “3.7 MBq”; method in brief: as §1
[4] = Lipophilicity, log P of the compound; format: physicochemical; conditions: octanol/water
[5] = Chemical stability assessed as half life; format: physicochemical
[6] = Metabolic stability in mouse liver S9 fraction at pH 7.4; format: ADME, subcellular; conditions: s9, pH 7.4
Method in brief: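 Mouse liver homogenized in 50 mM Tris–150 mM KCl–HCl pH 7.4 and spun at 10000g for 30 min to give S9. Compound (10 µL of 10 mM stock) was incubated with S9 (20 µL of 33.26 mg/mL) and 0.5 mM NADPH in Tris-HCl pH 7.4 (1 mL total), 60 min at 37 °C in air. Stopped with ice-cold acetonitrile and analyzed by gradient reverse-phase HPLC.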

Caspase-7 = molecular target: T2, Caspase-7 (Homo sapiens, UniProt P55210); assay: Inhibition of human recombinant caspase 7 assessed as accumulation of 7-amino-4-methylcoumarin substrate
T2 sequence (P55210 whole entry): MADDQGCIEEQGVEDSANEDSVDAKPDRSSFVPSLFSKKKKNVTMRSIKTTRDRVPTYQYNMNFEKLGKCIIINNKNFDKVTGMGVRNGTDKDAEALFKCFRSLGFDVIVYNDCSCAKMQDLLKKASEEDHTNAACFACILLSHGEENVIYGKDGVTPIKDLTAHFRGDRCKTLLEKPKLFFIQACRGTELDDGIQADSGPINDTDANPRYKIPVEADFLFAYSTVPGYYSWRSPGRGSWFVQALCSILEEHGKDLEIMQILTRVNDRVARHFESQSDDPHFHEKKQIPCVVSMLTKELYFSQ
Method in brief: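 Isatin (5 pM–500 µM, 9 levels) preincubated 10 min, then Ac-DEVD-AMC (10 µM final) added for 30 min. 7-AMC fluorescence read at ex 355/em 460 nm against no-enzyme controls. EC50 by nonlinear regression; duplicates, two runs.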

Caspase-1 = molecular target: T3, Caspase-1 (Homo sapiens, UniProt P29466); assay: Inhibition of human recombinant caspase 1 assessed as accumulation of 7-amino-4-methylcoumarin substrate
T3 sequence (P29466 whole entry): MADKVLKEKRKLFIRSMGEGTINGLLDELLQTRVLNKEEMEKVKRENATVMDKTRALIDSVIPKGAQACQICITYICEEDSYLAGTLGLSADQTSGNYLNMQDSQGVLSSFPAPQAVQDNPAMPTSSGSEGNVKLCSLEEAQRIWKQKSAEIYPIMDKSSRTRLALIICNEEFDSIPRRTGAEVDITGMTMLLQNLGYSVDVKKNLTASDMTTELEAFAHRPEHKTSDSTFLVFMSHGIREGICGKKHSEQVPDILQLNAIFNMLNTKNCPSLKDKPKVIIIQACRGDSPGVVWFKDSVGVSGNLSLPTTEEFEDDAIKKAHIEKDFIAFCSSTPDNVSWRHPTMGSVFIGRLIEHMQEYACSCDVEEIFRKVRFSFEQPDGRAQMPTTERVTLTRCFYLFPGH
Method in brief: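 Recombinant human caspase 1 (0.5 units) at 37 °C in 100 mM HEPES pH 7.4, 0.1% CHAPS, 100 mM NaCl, 5 mM 2-mercaptoethanol, 2 mM EDTA, 10% sucrose, 5% DMSO final. Inhibitor (5 pM–500 µM, 9 concentrations) preincubated 10 min before adding 10 µM Ac-YVAD-AMC for 30 min. 7-AMC fluorescence read at ex 355/em 460 nm against no-enzyme controls. Duplicates, two runs; EC50 by nonlinear regression.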

Caspase-6 = molecular target: T4, Caspase-6 (Homo sapiens, UniProt P55212); assay: Inhibition of human recombinant caspase 6 assessed as accumulation of 7-amino-4-methylcoumarin substrate
T4 sequence (P55212 whole entry): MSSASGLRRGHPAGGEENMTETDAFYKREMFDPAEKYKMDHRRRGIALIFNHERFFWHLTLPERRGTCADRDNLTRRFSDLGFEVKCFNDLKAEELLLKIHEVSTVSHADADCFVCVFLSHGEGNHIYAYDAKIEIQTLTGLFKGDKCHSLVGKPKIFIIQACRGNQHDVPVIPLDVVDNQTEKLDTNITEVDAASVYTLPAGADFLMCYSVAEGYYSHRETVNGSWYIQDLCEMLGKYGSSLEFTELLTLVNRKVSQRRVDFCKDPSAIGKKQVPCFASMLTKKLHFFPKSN
Method in brief: (§2)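 Substrates at 10 µM: Ac-DEVD-AMC (caspase 3), Ac-VEID-AMC (caspase 6), Ac-IETD-AMC (caspase 8), added after 10 min preincubation with inhibitor (5 pM–500 µM). 7-AMC read after 30 min at ex 355/em 460 nm. Duplicates, two runs; EC50 by nonlinear regression.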

Caspase-8 = Caspase-8 (Homo sapiens, UniProt Q14790); assay: Inhibition of human recombinant caspase 8 assessed as accumulation of 7-amino-4-methylcoumarin substrate; method in brief: as §2
Caspase-8, sequence (Q14790 217-374 limits assumed): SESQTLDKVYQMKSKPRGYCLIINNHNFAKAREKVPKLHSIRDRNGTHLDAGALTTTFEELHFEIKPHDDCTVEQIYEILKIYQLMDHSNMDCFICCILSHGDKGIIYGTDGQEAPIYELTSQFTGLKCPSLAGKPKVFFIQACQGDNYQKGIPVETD
Caspase-8, sequence (Q14790 385-479 limits assumed): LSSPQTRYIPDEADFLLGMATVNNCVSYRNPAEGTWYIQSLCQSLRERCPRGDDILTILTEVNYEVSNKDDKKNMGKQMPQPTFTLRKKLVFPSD

Caspase-3 (Mus musculus) = molecular target: T5, Caspase-3 (Mus musculus) (UniProt P70677); assay: Inhibition of caspase 3 in mouse RIF1 cells assessed as disruption of cisplatin-stimulated PARP induction by Western blot; format: cell-based; conditions: RIF-1
T5 sequence (whole entry): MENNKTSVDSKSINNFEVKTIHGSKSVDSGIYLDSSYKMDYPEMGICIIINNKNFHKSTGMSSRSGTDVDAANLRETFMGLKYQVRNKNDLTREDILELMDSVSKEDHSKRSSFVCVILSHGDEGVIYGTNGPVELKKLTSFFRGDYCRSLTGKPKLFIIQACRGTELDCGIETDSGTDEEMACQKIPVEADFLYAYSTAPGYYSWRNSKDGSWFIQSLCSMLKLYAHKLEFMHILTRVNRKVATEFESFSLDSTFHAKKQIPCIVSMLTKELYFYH
Method in brief: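 RIF-1 murine fibrosarcoma cells were pretreated 15 min with caspase inhibitors (Z-VAD-FMK 100 µM as control), then given cisplatin 100 µM for 48 h. Lysates were made in RIPA with protease/phosphatase inhibitors, and 30 µg protein was run on 4–12% SDS-PAGE and blotted to PVDF. Probed with anti-cleaved PARP (89 kDa fragment) and α-tubulin loading control, detected by ECL.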

Compound: O=C1C(=O)N(Cc2ccc(F)cc2)c2ccc(S(=O)(=O)N3CCC[C@H]3COC3CCOCC3)cc21
EC50 (Caspase-3): 10.7 nM

Compound: O=C1C(=O)N(Cc2cn(CC[18F])nn2)c2ccc(S(=O)(=O)N3CCC[C@H]3COc3ccc(F)cc3F)cc21
Activity (Plasma [1]): 61.3%
Activity (Liver): 35.7%
fold change (FC) [2]: 1.5
Activity (Plasma [3]): 86.1%

Compound: O=C1C(=O)N(Cc2cn(CCF)nn2)c2ccc(S(=O)(=O)N3CCC[C@H]3COc3ccc(F)cc3F)cc21
logP [4]: 1.61

Compound: O=C1C(=O)N(Cc2ccc(F)cc2)c2ccc(S(=O)(=O)N3CCCC3)cc21
Stability [6]: Stable

Further lines, results first:

EC50 (Caspase-3): 50.5 nM
Compound: O=C1C(=O)N(Cc2ccc(F)cc2)c2ccc(S(=O)(=O)N3CCC[C@H]3COc3ccccc3)cc21

half-life [5]: 59.9 days
Compound: O=C1C(=O)N(Cc2ccc([125I])cc2)c2ccc(S(=O)(=O)N3CCC[C@H]3COc3ccccc3)cc21

EC50 (Caspase-3): 12.6 nM
EC50 (Caspase-7): 18.3 nM
EC50 (Caspase-1): > 5000 nM
EC50 (Caspase-6): > 5000 nM
EC50 (Caspase-8): > 5000 nM
Compound: O=C1C(=O)N(Cc2ccc(F)cc2)c2ccc(S(=O)(=O)N3CCC[C@H]3COCc3cn(CCF)nn3)cc21

Activity (Caspase-3 (Mus musculus)): inactive
Compound: O=C1C(=O)N(Cc2ccc(I)cc2)c2ccc(S(=O)(=O)N3CCC[C@H]3COc3ccccc3)cc21
